Test system: HEK-293T
Assay: Multiplex assay against HEK293T;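 for Population Tubulin-Different-Phenotype (%): share of the cells with healthy nuclei that show this phenotype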
Format: toxicity, cell-based
Conditions: human
Summary of the method: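 Imaging took place on a CQ1 microscope at 37°C and 5% CO2 once compound had been added to live cells stained at seeding with Hoechst33342, BioTracker Green Microtubule Cytoskeleton Dye, MitoTracker Red and Annexin V Alexa Fluor 680. CellPathfinder machine-learning gating classed cells as Hoechst high-intensity objects or normal cells, classed normal cells as having healthy, pyknosed or fragmented nuclei, and classed pyknosed cells as mitotic or apoptotic. Tubulin, mitochondrial-mass and membrane-permeability phenotypes are per cents of the healthy-nucleus cells.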

[1] = 12 h, 1 µM, compound concentration 1 uM, replicate 1
[2] = 12 h, 1 µM, compound concentration 1 uM, replicate 2
[3] = 12 h, 10 µM, compound concentration 10 uM, replicate 1
[4] = 12 h, 10 µM, compound concentration 10 uM, replicate 2
[5] = 24 h, 1 µM, compound concentration 1 uM, replicate 1
[6] = 24 h, 1 µM, compound concentration 1 uM, replicate 2
[7] = 24 h, 10 µM, compound concentration 10 uM, replicate 1
[8] = 24 h, 10 µM, compound concentration 10 uM, replicate 2
[9] = 48 h, 1 µM, compound concentration 1 uM, replicate 1
[10] = 48 h, 1 µM, compound concentration 1 uM, replicate 2
[11] = 48 h, 10 µM, compound concentration 10 uM, replicate 1
[12] = 48 h, 10 µM, compound concentration 10 uM, replicate 2

Question: For `COc1cccc([C@@H](C)NCCCc2ccccc2Cl)c1.Cl` [TECALCET HYDROCHLORIDE], which “Population Apoptotic (%)” value [1] is on record?
Answer: 45%

Question: And the “Population Fragmented Nuclei (%)” value [1]?
Answer: 9%

Question: What about the “Population Healthy Nuclei (%)” value [1] of the same molecule?
Answer: 46%

Question: What about the “Population Hoechst High Intensity Objects (%)” value [1] of the same molecule?
Answer: 11%

Question: What about the “Population Membrane Permeable-Phenotype (%)” value [1] of the same molecule?
Answer: 2%

Question: And the “Population Mitochondria Different-Phenotype (%)” value [1]?
Answer: 83%

Question: What about the “Population Mitotic Cells (%)” value [1] of the same molecule?
Answer: 54%

Question: What about the “Population Normal (%)” value [1] of the same molecule?
Answer: 88%

Question: What about the “Population Pyknosed Nuclei (%)” value [1] of the same molecule?
Answer: 44%

Question: And the “Population Tubulin-Different-Phenotype (%)” value [1]?
Answer: 57%

Question: And the “Total Cell Count” value [1]?
Answer: 333

Question: What about the “Population Apoptotic (%)” value [2] of the same molecule?
Answer: 16%

Question: And the “Population Fragmented Nuclei (%)” value [2]?
Answer: 3%

Question: And the “Population Healthy Nuclei (%)” value [2]?
Answer: 29%

Question: What about the “Population Hoechst High Intensity Objects (%)” value [2] of the same molecule?
Answer: 3%

Question: And the “Population Membrane Permeable-Phenotype (%)” value [2]?
Answer: 11%

Question: What about the “Population Mitochondria Different-Phenotype (%)” value [2] of the same molecule?
Answer: 45%

Question: And the “Population Mitotic Cells (%)” value [2]?
Answer: 83%

Question: And the “Population Normal (%)” value [2]?
Answer: 96%

Question: And the “Population Pyknosed Nuclei (%)” value [2]?
Answer: 67%

Question: And the “Population Tubulin-Different-Phenotype (%)” value [2]?
Answer: 41%

Question: And the “Total Cell Count” value [2]?
Answer: 188

Question: And the “Population Apoptotic (%)” value [3]?
Answer: 80%

Question: What about the “Population Fragmented Nuclei (%)” value [3] of the same molecule?
Answer: 9%

Question: And the “Population Healthy Nuclei (%)” value [3]?
Answer: 29%

Question: What about the “Population Hoechst High Intensity Objects (%)” value [3] of the same molecule?
Answer: 12%

Question: What about the “Population Membrane Permeable-Phenotype (%)” value [3] of the same molecule?
Answer: 2%

Question: And the “Population Mitochondria Different-Phenotype (%)” value [3]?
Answer: 100%

Question: And the “Population Mitotic Cells (%)” value [3]?
Answer: 19%

Question: And the “Population Normal (%)” value [3]?
Answer: 87%

Question: And the “Population Pyknosed Nuclei (%)” value [3]?
Answer: 60%

Question: What about the “Population Tubulin-Different-Phenotype (%)” value [3] of the same molecule?
Answer: 93%

Question: What about the “Total Cell Count” value [3] of the same molecule?
Answer: 290

Question: What about the “Population Apoptotic (%)” value [4] of the same molecule?
Answer: 59%

Question: What about the “Population Fragmented Nuclei (%)” value [4] of the same molecule?
Answer: 3%

Question: What about the “Population Healthy Nuclei (%)” value [4] of the same molecule?
Answer: 22%

Question: And the “Population Hoechst High Intensity Objects (%)” value [4]?
Answer: 4%

Question: And the “Population Membrane Permeable-Phenotype (%)” value [4]?
Answer: 4%

Question: And the “Population Mitochondria Different-Phenotype (%)” value [4]?
Answer: 95%

Question: And the “Population Mitotic Cells (%)” value [4]?
Answer: 40%

Question: And the “Population Normal (%)” value [4]?
Answer: 95%

Question: What about the “Population Pyknosed Nuclei (%)” value [4] of the same molecule?
Answer: 74%

Question: What about the “Population Tubulin-Different-Phenotype (%)” value [4] of the same molecule?
Answer: 95%

Question: And the “Total Cell Count” value [4]?
Answer: 222

Question: And the “Population Apoptotic (%)” value [5]?
Answer: 36%

Question: And the “Population Fragmented Nuclei (%)” value [5]?
Answer: 8%

Question: What about the “Population Healthy Nuclei (%)” value [5] of the same molecule?
Answer: 64%

Question: And the “Population Hoechst High Intensity Objects (%)” value [5]?
Answer: 9%

Question: What about the “Population Membrane Permeable-Phenotype (%)” value [5] of the same molecule?
Answer: 2%

Question: And the “Population Mitochondria Different-Phenotype (%)” value [5]?
Answer: 73%

Question: And the “Population Mitotic Cells (%)” value [5]?
Answer: 63%

Question: And the “Population Normal (%)” value [5]?
Answer: 90%

Question: And the “Population Pyknosed Nuclei (%)” value [5]?
Answer: 26%

Question: And the “Population Tubulin-Different-Phenotype (%)” value [5]?
Answer: 52%

Question: What about the “Total Cell Count” value [5] of the same molecule?
Answer: 417

Question: And the “Population Apoptotic (%)” value [6]?
Answer: 27%

Question: What about the “Population Fragmented Nuclei (%)” value [6] of the same molecule?
Answer: 3%

Question: And the “Population Healthy Nuclei (%)” value [6]?
Answer: 50%

Question: And the “Population Hoechst High Intensity Objects (%)” value [6]?
Answer: 2%

Question: And the “Population Membrane Permeable-Phenotype (%)” value [6]?
Answer: 10%

Question: What about the “Population Mitochondria Different-Phenotype (%)” value [6] of the same molecule?
Answer: 25%

Question: And the “Population Mitotic Cells (%)” value [6]?
Answer: 72%

Question: What about the “Population Normal (%)” value [6] of the same molecule?
Answer: 97%

Question: What about the “Population Pyknosed Nuclei (%)” value [6] of the same molecule?
Answer: 46%

Question: What about the “Population Tubulin-Different-Phenotype (%)” value [6] of the same molecule?
Answer: 44%

Question: And the “Total Cell Count” value [6]?
Answer: 217

Question: What about the “Population Apoptotic (%)” value [7] of the same molecule?
Answer: 74%

Question: What about the “Population Fragmented Nuclei (%)” value [7] of the same molecule?
Answer: 11%

Question: What about the “Population Healthy Nuclei (%)” value [7] of the same molecule?
Answer: 36%

Question: What about the “Population Hoechst High Intensity Objects (%)” value [7] of the same molecule?
Answer: 9%

Question: And the “Population Membrane Permeable-Phenotype (%)” value [7]?
Answer: 0%

Question: What about the “Population Mitotic Cells (%)” value [7] of the same molecule?
Answer: 25%

Question: And the “Population Normal (%)” value [7]?
Answer: 90%

Question: What about the “Population Pyknosed Nuclei (%)” value [7] of the same molecule?
Answer: 51%

Question: And the “Total Cell Count” value [7]?
Answer: 307

Question: And the “Population Apoptotic (%)” value [8]?
Answer: 63%

Question: And the “Population Fragmented Nuclei (%)” value [8]?
Answer: 4%

Question: What about the “Population Healthy Nuclei (%)” value [8] of the same molecule?
Answer: 41%

Question: And the “Population Hoechst High Intensity Objects (%)” value [8]?
Answer: 5%

Question: And the “Population Membrane Permeable-Phenotype (%)” value [8]?
Answer: 1%

Question: And the “Population Mitochondria Different-Phenotype (%)” value [8]?
Answer: 100%

Question: What about the “Population Mitotic Cells (%)” value [8] of the same molecule?
Answer: 36%

Question: And the “Population Normal (%)” value [8]?
Answer: 94%

Question: What about the “Population Pyknosed Nuclei (%)” value [8] of the same molecule?
Answer: 53%

Question: And the “Population Tubulin-Different-Phenotype (%)” value [8]?
Answer: 97%

Question: And the “Total Cell Count” value [8]?
Answer: 233

Question: What about the “Population Apoptotic (%)” value [9] of the same molecule?
Answer: 20%

Question: What about the “Population Fragmented Nuclei (%)” value [9] of the same molecule?
Answer: 6%

Question: What about the “Population Healthy Nuclei (%)” value [9] of the same molecule?
Answer: 81%

Question: And the “Population Hoechst High Intensity Objects (%)” value [9]?
Answer: 5%

Question: And the “Population Membrane Permeable-Phenotype (%)” value [9]?
Answer: 2%

Question: What about the “Population Mitochondria Different-Phenotype (%)” value [9] of the same molecule?
Answer: 22%

Question: And the “Population Mitotic Cells (%)” value [9]?
Answer: 79%

Question: What about the “Population Normal (%)” value [9] of the same molecule?
Answer: 94%

Question: And the “Population Pyknosed Nuclei (%)” value [9]?
Answer: 11%

Question: And the “Population Tubulin-Different-Phenotype (%)” value [9]?
Answer: 23%

Question: And the “Total Cell Count” value [9]?
Answer: 698

Question: And the “Population Apoptotic (%)” value [10]?
Answer: 23%

Question: And the “Population Fragmented Nuclei (%)” value [10]?
Answer: 7%

Question: What about the “Population Healthy Nuclei (%)” value [10] of the same molecule?
Answer: 76%

Question: And the “Population Hoechst High Intensity Objects (%)” value [10]?
Answer: 3%

Question: What about the “Population Membrane Permeable-Phenotype (%)” value [10] of the same molecule?
Answer: 8%

Question: And the “Population Mitochondria Different-Phenotype (%)” value [10]?
Answer: 15%

Question: What about the “Population Mitotic Cells (%)” value [10] of the same molecule?
Answer: 76%

Question: What about the “Population Normal (%)” value [10] of the same molecule?
Answer: 96%

Question: And the “Population Pyknosed Nuclei (%)” value [10]?
Answer: 16%

Question: What about the “Population Tubulin-Different-Phenotype (%)” value [10] of the same molecule?
Answer: 49%

Question: What about the “Total Cell Count” value [10] of the same molecule?
Answer: 383

Question: What about the “Population Apoptotic (%)” value [11] of the same molecule?
Answer: 73%

Question: And the “Population Fragmented Nuclei (%)” value [11]?
Answer: 15%

Question: What about the “Population Healthy Nuclei (%)” value [11] of the same molecule?
Answer: 55%

Question: And the “Population Hoechst High Intensity Objects (%)” value [11]?
Answer: 10%

Question: What about the “Population Membrane Permeable-Phenotype (%)” value [11] of the same molecule?
Answer: 1%

Question: What about the “Population Mitochondria Different-Phenotype (%)” value [11] of the same molecule?
Answer: 94%

Question: And the “Population Mitotic Cells (%)” value [11]?
Answer: 26%

Question: And the “Population Normal (%)” value [11]?
Answer: 89%

Question: What about the “Population Pyknosed Nuclei (%)” value [11] of the same molecule?
Answer: 29%

Question: What about the “Population Tubulin-Different-Phenotype (%)” value [11] of the same molecule?
Answer: 89%

Question: What about the “Total Cell Count” value [11] of the same molecule?
Answer: 355

Question: What about the “Population Apoptotic (%)” value [12] of the same molecule?
Answer: 58%

Question: What about the “Population Fragmented Nuclei (%)” value [12] of the same molecule?
Answer: 4%

Question: What about the “Population Healthy Nuclei (%)” value [12] of the same molecule?
Answer: 62%

Question: What about the “Population Hoechst High Intensity Objects (%)” value [12] of the same molecule?
Answer: 2%

Question: And the “Population Membrane Permeable-Phenotype (%)” value [12]?
Answer: 0%

Question: And the “Population Mitochondria Different-Phenotype (%)” value [12]?
Answer: 93%

Question: What about the “Population Mitotic Cells (%)” value [12] of the same molecule?
Answer: 41%

Question: And the “Population Normal (%)” value [12]?
Answer: 97%

Question: And the “Population Pyknosed Nuclei (%)” value [12]?
Answer: 33%

Question: What about the “Population Tubulin-Different-Phenotype (%)” value [12] of the same molecule?
Answer: 96%

Question: What about the “Total Cell Count” value [12] of the same molecule?
Answer: 265
